Experimental data: ChEMBL document CHEMBL3608231, “Eremophilane Sesquiterpenes and Polyketones Produced by an Endophytic Guignardia Fungus from the Toxic Plant Gelsemium elegans” (J Nat Prod, 2015)
Active and inactive are the calls of the source.

Tests used:
Type in all cases: functional, cell-based
[1] = system: HCT-8; assay: Cytotoxicity against human HCT8 cells after 72 hrs by MTT assay
In short: (§1)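 Cells kept in RPMI 1640 with 10% FBS in 96-well plates, 24 h at 37 °C, then samples added from DMSO solution at final 10 μM. Growth assessed after 72 h by MTT (4 h at 37 °C), formazan dissolved in DMSO, absorbance at 570 nm. Camptothecin as positive control.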

[2] = system: HCT-116; assay: Cytotoxicity against human HCT116 cells after 72 hrs by MTT assay; in short: as §1
[3] = system: Bel-7402; assay: Cytotoxicity against human Bel7402 cells after 72 hrs by MTT assay; in short: as §1
[4] = system: BGC-823; assay: Cytotoxicity against human BGC823 cells after 72 hrs by MTT assay; in short: as §1
[5] = system: A549; assay: Cytotoxicity against human A549 cells after 72 hrs by MTT assay; in short: as §1
[6] = system: A2780; assay: Cytotoxicity against human A2780 cells after 72 hrs by MTT assay; in short: as §1

Measured: Activity

C=C(C(C)=O)C(=C\c1cccc(C)c1N)/C(=C/O)CC
inactive: all assays above

C=C(C)[C@@H]1C[C@@]2(C)C(=CC1=O)[C@@H](O)[C@H](O)[C@H](O)[C@@H]2C
inactive: all assays above

C[C@H]1CCC(=O)O[C@@H]2C(=O)c3c(O)cccc3O[C@H]21
inactive: all assays above

CC(=O)O[C@H]1[C@@H](O)CC2=CC(=O)C(O)=C[C@]2(C)[C@H]1C
inactive: all assays above

CC(C)=C1C[C@@]2(C)C(=CC1=O)[C@@H](O)[C@H](O)[C@H](O)[C@@H]2C
inactive: all assays above

C=C(C)[C@@H]1C[C@@]2(C)C(=CC(=O)C[C@@H]2C)C[C@H]1O
inactive: all assays above

C=C1CC[C@H]2C(C)(C)CCC[C@]2(C)[C@H]1C[C@@]12O[C@@H]1[C@H](O)C(CO)=CC2=O
inactive: all assays above

C=C(C)[C@@H]1CC[C@@]2(C)OC3=C(C[C@@H]12)C(=O)[C@@H]1C[C@@]3(O)CO1
inactive: all assays above

C=C(C)[C@H]1C[C@@]2(C)C(=CC1=O)[C@H](O)[C@H](O)C[C@@H]2C
inactive: all assays above
